According to ChEMBL document CHEMBL4024790 (J Med Chem, 2018):
Active and inactive are the calls of the source. No cut-off for these calls is given here.

What was measured:
Mus musculus [1] = assay: In vivo effect on phosphorylated CREB level in CD-1 mouse brain cortex by immunoassay; type: functional, organism-based
Rattus norvegicus [2] = assay: Reversal of ketamine-induced working memory deficit in Long Evans rat at 1 mg/kg, sc by radial arm maze assay; type: functional, organism-based
Summary of the method: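 Rats trained in a radial arm maze working-memory task, with deficit induced by ketamine. Compound dosed sc; errors compared with vehicle + ketamine. N = 20–23 per group, Hochberg test. Cbu at the tested doses estimated from satellite pharmacokinetic animals.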

[3] = Tmax in Wistar Han rat at 5 mg/kg, po administered via gavage by LC-MS/MS analysis; type: ADME, organism-based; conditions: in vivo
Cytochrome P450 2C19 [4] = target: T1, Cytochrome P450 2C19 (Homo sapiens, UniProt P33261); assay: Inhibition of recombinant human CYP2C19; type: ADME; conditions: recombinant enzyme
T1 sequence (P33261 whole entry): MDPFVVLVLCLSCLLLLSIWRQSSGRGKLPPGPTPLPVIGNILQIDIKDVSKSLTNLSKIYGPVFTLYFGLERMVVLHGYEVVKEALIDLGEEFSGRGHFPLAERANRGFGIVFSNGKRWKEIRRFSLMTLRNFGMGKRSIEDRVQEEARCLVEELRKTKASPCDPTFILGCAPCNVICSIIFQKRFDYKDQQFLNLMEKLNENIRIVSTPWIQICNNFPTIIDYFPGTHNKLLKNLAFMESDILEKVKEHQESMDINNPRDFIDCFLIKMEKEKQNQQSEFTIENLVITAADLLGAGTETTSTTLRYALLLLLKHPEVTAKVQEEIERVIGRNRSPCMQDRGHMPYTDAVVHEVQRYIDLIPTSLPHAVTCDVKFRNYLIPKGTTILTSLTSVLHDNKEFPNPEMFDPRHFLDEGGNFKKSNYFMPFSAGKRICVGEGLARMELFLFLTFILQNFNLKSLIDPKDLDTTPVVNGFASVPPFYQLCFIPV

[5] = Volume of distribution at steady state in beagle dog at 0.3 mg/kg, iv by LC-MS/MS analysis; type: ADME, organism-based, Canis lupus familiaris; conditions: in vivo, read-out: Vdss
Summary of the method: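 Beagle dogs got a single IV dose as a solution in 20% (w/v) sulfobutyl ether β-cyclodextrin with hydrochloric acid, at 0.4 mL/kg. Blood was drawn into K3EDTA via carotid artery cannula at set times from 2 min to 24 h. Plasma was acetonitrile-precipitated with internal standard and measured by LC-MS/MS with positive electrospray, standard curve 0.61 to 1250 ng/mL.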

[6] = Intrinsic clearance in human hepatocytes; type: ADME, cell-based, Hepatocyte; conditions: read-out: CLH
Aldehyde oxidase = target: T2, Aldehyde oxidase (Homo sapiens, UniProt Q06278); assay: Drug metabolism assessed as aldehyde oxidase (unknown origin)-mediated metabolite formation; type: ADME
T2 sequence (Q06278 whole entry): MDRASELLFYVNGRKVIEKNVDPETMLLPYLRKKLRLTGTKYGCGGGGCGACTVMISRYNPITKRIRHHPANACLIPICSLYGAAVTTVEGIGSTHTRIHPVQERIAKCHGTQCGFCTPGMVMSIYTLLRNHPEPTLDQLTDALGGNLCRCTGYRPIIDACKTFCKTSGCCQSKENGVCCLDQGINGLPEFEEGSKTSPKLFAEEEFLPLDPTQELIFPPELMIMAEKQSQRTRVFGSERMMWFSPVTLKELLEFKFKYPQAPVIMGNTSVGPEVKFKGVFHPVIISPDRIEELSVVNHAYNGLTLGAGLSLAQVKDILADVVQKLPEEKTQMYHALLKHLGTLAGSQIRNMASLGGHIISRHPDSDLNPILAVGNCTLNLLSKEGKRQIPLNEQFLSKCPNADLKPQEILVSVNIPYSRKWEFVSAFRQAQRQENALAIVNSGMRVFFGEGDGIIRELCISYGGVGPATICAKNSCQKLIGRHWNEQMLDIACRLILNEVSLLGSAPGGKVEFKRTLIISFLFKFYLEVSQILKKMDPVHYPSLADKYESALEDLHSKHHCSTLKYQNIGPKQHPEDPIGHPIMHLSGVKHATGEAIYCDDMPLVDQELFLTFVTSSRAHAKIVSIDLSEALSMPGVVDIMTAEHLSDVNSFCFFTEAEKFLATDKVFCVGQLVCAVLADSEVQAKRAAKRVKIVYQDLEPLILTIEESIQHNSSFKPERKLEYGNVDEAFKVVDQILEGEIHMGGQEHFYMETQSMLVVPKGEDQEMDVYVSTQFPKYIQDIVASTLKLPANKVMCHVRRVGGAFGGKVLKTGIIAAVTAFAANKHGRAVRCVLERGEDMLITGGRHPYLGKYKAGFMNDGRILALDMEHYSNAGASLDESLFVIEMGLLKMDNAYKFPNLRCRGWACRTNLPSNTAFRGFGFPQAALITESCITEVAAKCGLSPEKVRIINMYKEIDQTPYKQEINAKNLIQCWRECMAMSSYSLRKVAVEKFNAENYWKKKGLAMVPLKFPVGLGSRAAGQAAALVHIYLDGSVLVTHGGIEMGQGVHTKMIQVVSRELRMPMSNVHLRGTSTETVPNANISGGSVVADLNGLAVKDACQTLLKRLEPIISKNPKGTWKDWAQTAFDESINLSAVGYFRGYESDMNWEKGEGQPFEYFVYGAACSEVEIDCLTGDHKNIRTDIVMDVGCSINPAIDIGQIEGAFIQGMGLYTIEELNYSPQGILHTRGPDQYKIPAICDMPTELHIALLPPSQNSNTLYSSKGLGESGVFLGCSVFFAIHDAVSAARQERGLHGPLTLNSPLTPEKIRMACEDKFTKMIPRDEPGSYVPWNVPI

[7] = Cmax in beagle dog at 5 mg/kg, po administered via gavage by LC-MS/MS analysis; type: ADME, organism-based, Canis lupus familiaris; design: dose 5 mg/kg, route oral; conditions: in vivo
Cytochrome P450 3A = Cytochrome P450 3A (Homo sapiens, UniProt P08684+P20815+Q9HB55+P24462); assay: Inhibition of recombinant human CYP3A; type: ADME; conditions: recombinant enzyme
Mus musculus [8] = organism: Mus musculus; assay: Effect on cAMP level in CD-1 mouse brain hippocampus by immunoassay; type: functional
Summary of the method: (§1)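 CD-1 mice dosed SC (solution in 20% SBE-β-CD with 2 molar equivalents 1N HCl, 1 mL/kg); euthanized by focused microwave irradiation of brain; cortex, striatum, hippocampus homogenized in 0.5 N HCl, centrifuged; cyclic nucleotides in supernatant by enzyme immunoassay. Unbound brain exposure from satellite animals; dose-response and time-course data combined with linear model; one-way ANOVA with Fisher's PLSD.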

Mus musculus [9] = organism: Mus musculus; assay: Effect on cAMP level in CD-1 mouse brain cortex by immunoassay; type: functional; summary of the method: as §1
[10] = Cmax in Wistar Han rat at 1 mg/kg, iv by LC-MS/MS analysis; type: ADME, organism-based; design: dose 1 mg/kg, route intravenous; conditions: in vivo
Summary of the method: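 Male Wistar-Han rats given single 1 mg/kg IV; beagle dogs 0.3 mg/kg IV; solution in 20% (w/v) sulfobutyl ether β-cyclodextrin with hydrochloric acid, 1 mL/kg (rat) or 0.4 mL/kg (dog). Blood via carotid artery cannula between 2 min and 24 h into EDTA tubes; plasma analysed by LC-MS/MS with positive electrospray.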

Rattus norvegicus [11] = organism: Rattus norvegicus; assay: Cardiotoxicity in rat up to 1 month by microscopic method; type: toxicity
Brain = assay: Drug uptake in rat brain at 5 to 250 mg/kg/day, po up to 15 days by microscopic method; type: ADME, organism-based; conditions: in vivo, 360 h
Summary of the method: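 Exploratory rat toxicity study, oral dosing at 5, 50 and 250 mg/kg/day for up to 15 days, with microscopic examination of heart and vasculature and measurement of plasma and brain exposure.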

Cytochrome P450 2C19 [12] = target: T1, Cytochrome P450 2C19; assay: Time-dependant inhibition of recombinant human CYP2C19; type: ADME; conditions: recombinant enzyme

Tmax [3]: 4.8 min | inhibition (INH) (Cytochrome P450 2C19 [4]): Not Active | Vd [5]: 2.89 L/kg | CLint scaled [6]: 44 mL/min/kg | Drug metabolism (Aldehyde oxidase): Metabolite_Notdetected | Cmax [7]: 1770 ng/mL | inhibition (INH) (Cytochrome P450 3A): Not Active | Cmax [10]: 1020 ng/mL | Drug uptake (Brain): Active | TDI (Cytochrome P450 2C19 [12]): Not Active
SMILES: Cc1nc(-c2cnn(C)c2-c2ccc(C(F)(F)F)cn2)c2c(N3CCC3)ncnn12 [PF-05180999]
Activity (Mus musculus [1]): inactive | Activity (Rattus norvegicus [2]): inactive | Activity (Mus musculus [8]): inactive | Activity (Mus musculus [9]): inactive | Activity (Rattus norvegicus [11]): Non-Toxic
